Laboratory results: ChEMBL document CHEMBL1134250, “Inhibition of neuronal nitric oxide synthase by 7-methoxyindazole and related substituted indazoles” (Bioorg Med Chem Lett, 2001)

Columns and labels:
[1] = molecular target: T1, Nitric oxide synthase 1 (Rattus norvegicus, UniProt P29476); assay: In vitro inhibitory concentration against rat cerebellar neuronal nitric oxide synthase
[2] = molecular target: Nitric oxide synthase 1 (Rattus norvegicus) (UniProt P29476); assay: In vitro percent inhibition of rat cerebellar neuronal nitric oxide synthase at a concentration of 100 uM
Chain of Nitric oxide synthase 1 (Rattus norvegicus) (P29476 whole entry): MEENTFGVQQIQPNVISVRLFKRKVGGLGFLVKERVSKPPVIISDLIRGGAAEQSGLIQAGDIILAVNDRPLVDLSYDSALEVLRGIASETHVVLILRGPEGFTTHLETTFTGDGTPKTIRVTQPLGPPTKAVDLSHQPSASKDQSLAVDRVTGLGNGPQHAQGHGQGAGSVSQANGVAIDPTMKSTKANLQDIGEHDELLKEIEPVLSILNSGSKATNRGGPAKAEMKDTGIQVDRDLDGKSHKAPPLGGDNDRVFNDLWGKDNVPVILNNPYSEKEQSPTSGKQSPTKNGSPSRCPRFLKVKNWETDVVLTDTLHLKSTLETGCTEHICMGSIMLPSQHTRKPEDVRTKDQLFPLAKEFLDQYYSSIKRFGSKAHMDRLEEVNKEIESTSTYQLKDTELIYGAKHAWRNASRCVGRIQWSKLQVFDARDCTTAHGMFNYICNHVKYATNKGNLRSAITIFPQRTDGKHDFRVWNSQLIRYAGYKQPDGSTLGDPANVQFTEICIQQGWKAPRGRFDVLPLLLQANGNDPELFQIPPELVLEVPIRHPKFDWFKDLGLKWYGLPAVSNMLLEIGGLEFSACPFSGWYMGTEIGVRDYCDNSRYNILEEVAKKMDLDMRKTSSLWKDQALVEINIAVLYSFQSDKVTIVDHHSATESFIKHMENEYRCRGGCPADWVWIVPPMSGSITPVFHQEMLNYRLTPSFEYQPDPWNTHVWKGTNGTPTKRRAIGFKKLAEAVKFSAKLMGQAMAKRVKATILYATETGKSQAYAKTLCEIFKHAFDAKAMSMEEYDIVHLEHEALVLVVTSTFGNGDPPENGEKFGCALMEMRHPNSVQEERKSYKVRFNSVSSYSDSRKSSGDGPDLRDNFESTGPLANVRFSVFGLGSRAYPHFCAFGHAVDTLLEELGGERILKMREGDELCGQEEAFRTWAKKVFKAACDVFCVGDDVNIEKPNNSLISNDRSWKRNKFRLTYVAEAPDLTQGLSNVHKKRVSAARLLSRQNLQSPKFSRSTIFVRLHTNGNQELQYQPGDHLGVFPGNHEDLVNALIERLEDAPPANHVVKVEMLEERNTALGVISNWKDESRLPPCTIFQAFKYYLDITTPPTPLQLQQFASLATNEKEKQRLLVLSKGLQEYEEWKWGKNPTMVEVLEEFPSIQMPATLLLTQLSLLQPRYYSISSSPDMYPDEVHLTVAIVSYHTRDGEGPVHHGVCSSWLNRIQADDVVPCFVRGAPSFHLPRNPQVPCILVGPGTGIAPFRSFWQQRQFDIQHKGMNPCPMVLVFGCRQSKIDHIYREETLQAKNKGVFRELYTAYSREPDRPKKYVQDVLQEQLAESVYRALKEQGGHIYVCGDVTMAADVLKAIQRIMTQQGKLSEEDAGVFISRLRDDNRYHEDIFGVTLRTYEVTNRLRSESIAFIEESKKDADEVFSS
Outline: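 Rat cerebellar homogenate nNOS, assayed as L-[3H]arginine to L-[3H]citrulline conversion (1 mM CaCl2, 200 μM β-NADPH, 0.88 μM L-arginine, 0.12 µM L-[3H]arginine, 15 min, 37 °C). Compound at 100 µM in ethanol or DMSO vehicle. Result given as % inhibition.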

[3] = molecular target: T1, Nitric oxide synthase 1; assay: In vitro inhibitory concentration against rat cerebellar neuronal nitric oxide synthase; No effect
Outline: (§1)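 Rat cerebellum homogenate nNOS. L-[3H]arginine to L-[3H]citrulline conversion with 1 mM CaCl2, 200 μM β-NADPH, 0.88 μM L-arginine and 0.12 µM L-[3H]arginine, 15 min at 37 °C. Vehicle ethanol or DMSO 0.4–0.8%. IC50 from inhibition curves at 0.1, 1, 10 and 100 µM. Mean ± SEM, 1–6 experiments.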

[4] = molecular target: Nitric oxide synthase 1 (Rattus norvegicus) (UniProt P29476); assay: Ex vivo inhibition of rat cerebellar neuronal nitric oxide synthase after intraperitoneal administration in rats.; format: functional, organism-based; details: concentration not given here
Outline: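 Rats, n=6, received 50 mg/kg ip in arachis oil. Cerebellum removed 30 min later. nNOS activity measured ex vivo as L-[3H]arginine to L-[3H]citrulline conversion. Expressed as % inhibition.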

[5] = molecular target: T1, Nitric oxide synthase 1; assay: In vitro inhibitory concentration against rat cerebellar neuronal nitric oxide synthase; no effect; outline: as §1
[6] = test system: Mus musculus; assay: Antinociceptive activity in Writhing test in mice(ip) at a dose of 50 mg/kg (p<0.001); format: functional
[7] = test system: Mus musculus; assay: Antinociceptive activity in Writhing test in mice(ip) at a dose of 10 mg/kg (p<0.05); format: functional
[8] = test system: Mus musculus; assay: Antinociceptive activity in Writhing test in mice(ip) at a dose of 25 mg/kg (p<0.05); format: functional
[9] = test system: Mus musculus; assay: Effect of l-Arginine on Antinociceptive activity in mice(ip) at a dose of 50 mg/kg (p<0.05); format: functional
[10] = test system: Mus musculus; assay: Antinociceptive activity in Writhing test in mice(ip) at a dose of 15 mg/kg (p<0.001)

T1 sequence (P29476 whole entry): as above

Row | Compound | IC50 [1] | inhibition [2] | also measured
1 | CCOc1cccc2c[nH]nc12 | 100 µM | 50% | –
2 | Cc1ccc2cn[nH]c2c1 | > 100 µM | – | –
3 | Brc1ccc2[nH]ncc2c1 | 75 µM | – | –
4 | COc1ccc2c[nH]nc2c1 | – | 0% | IC50 [3]: Not Active
5 | FC(F)(F)c1ccccc1-n1ccnc1 | 30 µM | – | inhibition [4]: 45%
6 | Clc1ccc2cn[nH]c2c1 | 28 µM | – | –
7 | c1ccc(COc2cccc3c[nH]nc23)cc1 | – | 0% | IC50 [5]: Not Active
8 | O=[N+]([O-])c1cccc2cn[nH]c12 [7-NITROINDAZOLE] | – | – | No. of writhes [6]: 6.2; inhibition [4]: 92%
9 | COc1cccc2[nH]ncc12 | > 100 µM | 30% | –
10 | Fc1ccc2[nH]ncc2c1 | > 100 µM | – | –
11 | COc1cccc2c(I)[nH]nc12 | – | 0% | IC50 [5]: Not Active
12 | COc1cccc2c[nH]nc12 | 6.3 µM | 80% | No. of writhes [7]: 15.4; No. of writhes [8]: 12.2; No. of writhes [6]: 4.7; No. of writhes [9]: 10.6
13 | CC(=O)Oc1ccccc1C(=O)O [ASPIRIN] | – | – | No. of writhes [10]: 3.5
14 | COc1ccc2[nH]ncc2c1 | > 100 µM | 25% | –
15 | Oc1cccc2cn[nH]c12 | > 100 µM | 7% | –
